These results are taken from publication PMC10433104 (Journal of medicinal chemistry, 2023).

Molecules are shown by their SMILES.

Chain of PDE4D7-S129D (PDE4D*) (Q08499 1-748 isoform Q08499-11 S129D, species assumed): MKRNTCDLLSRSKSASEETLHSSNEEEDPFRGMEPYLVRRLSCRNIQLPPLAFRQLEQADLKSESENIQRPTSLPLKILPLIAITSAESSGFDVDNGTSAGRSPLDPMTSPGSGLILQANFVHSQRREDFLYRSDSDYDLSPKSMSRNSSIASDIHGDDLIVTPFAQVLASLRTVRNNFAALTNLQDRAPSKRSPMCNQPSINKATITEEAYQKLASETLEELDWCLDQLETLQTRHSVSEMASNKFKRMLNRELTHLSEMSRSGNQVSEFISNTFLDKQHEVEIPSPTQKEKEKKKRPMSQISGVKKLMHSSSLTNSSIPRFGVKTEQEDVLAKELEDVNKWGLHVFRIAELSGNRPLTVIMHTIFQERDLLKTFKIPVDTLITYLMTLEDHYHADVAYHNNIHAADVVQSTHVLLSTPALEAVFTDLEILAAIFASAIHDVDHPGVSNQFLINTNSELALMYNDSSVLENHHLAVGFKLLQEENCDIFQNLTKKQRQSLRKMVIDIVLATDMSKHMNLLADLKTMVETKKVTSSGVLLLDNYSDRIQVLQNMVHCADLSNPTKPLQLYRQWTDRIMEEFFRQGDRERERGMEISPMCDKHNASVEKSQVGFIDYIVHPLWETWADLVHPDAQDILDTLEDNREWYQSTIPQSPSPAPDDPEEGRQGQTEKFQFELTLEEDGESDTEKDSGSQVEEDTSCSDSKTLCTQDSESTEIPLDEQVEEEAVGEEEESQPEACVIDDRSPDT

This assay has as its target PDE4D7-S129D (PDE4D*) (Homo sapiens, UniProt Q08499, S190D). As to the kind of experiment: PDE4 enzyme inhibition assay. It is filed as biochemical. The following applies: ratio of IC50 for PDE4B* over that for PDE4D*. In short, it runs like this:
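Mutationally activated dimeric enzymes were used: PDE4D7-S129D (PDE4D*) and PDE4B1-S133D (PDE4B*). PDE4B served as the comparator for the PDE4 subtypes. Activity was read with a real-time coupled enzyme assay rather than a fluorescein-labelled cAMP substrate. An IC50 was obtained against each enzyme, and selectivity was taken as PDE4B* IC50 divided by PDE4D* IC50 (B/D ratio).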
As for `Fc1ccc(Cc2cn[nH]c2)nc1-c1cccc(Cl)c1` [Compound 10, 6-((1H-Pyrazol-4-yl)methyl)-2-(3-chlorophenyl)-3-fluoropyridine], the “Selectivity B/D” value is greater than 13.

As to `FC(F)Oc1cccc(-c2nc(Cc3cn[nH]c3)ccc2OCc2ccccc2)c1` [Compound 57], the “Selectivity B/D” value was greater than 61.

In the case of `COc1cccc(-c2nc(Cn3cnc(C(F)(F)F)n3)ccc2OC(F)F)c1` [Compound 44, 3-(Difluoromethoxy)-2-(3-methoxyphenyl)-6-((3-(trifluoromethyl)-1H-1,2,4-triazol-1-yl)methyl)pyridine], the “Selectivity B/D” value is greater than 13.

As to `COc1cccc(-c2nc(Cc3ccc(CCCO)cc3)ccc2OC(F)F)c1` [Compound 56, 3-(4-((5-(Difluoromethoxy)-6-(3-methoxyphenyl)pyridin-2-yl)methyl)phenyl)propan-1-ol], the “Selectivity B/D” value is listed as greater than 420.

For the compound `COc1ccc(Cc2ccc(CCO)cc2)nc1-c1cccc(OC(F)F)c1` [Compound 53, 2-(4-((6-(3-(Difluoromethoxy)phenyl)-5-methoxypyridin-2-yl)methyl)phenyl)ethan-1-ol], the “Selectivity B/D” value is greater than 2519.

For `COc1cccc(-c2nc(Nc3cn[nH]c3)ccc2OC(F)F)c1` [Compound 20, 5-(Difluoromethoxy)-6-(3-methoxyphenyl)-N-(1H-pyrazol-4-yl)pyridin-2-amine], the “Selectivity B/D” value is greater than 15.

As to `COc1ccc(Cn2cncn2)nc1-c1cccc(OC(F)F)c1` [Compound 32, 6-((1H-1,2,4-Triazol-1-yl)methyl)-2-(3-(difluoromethoxy)phenyl)3-methoxypyridine], the “Selectivity B/D” value is greater than 649.

As for `COc1ccc(Oc2cn[nH]c2)nc1-c1cccc(OC(F)F)c1` [Compound 18, 6-((1H-Pyrazol-4-yl)oxy)-2-(3-(difluoromethoxy)phenyl)-3-methoxypyridine], the “Selectivity B/D” value was greater than 6.

For the compound `COc1cccc(-c2nc(Cn3ncnn3)ccc2OC(F)F)c1` [Compound 47, 6-((2H-Tetrazol-2-yl)methyl)-3-(difluoromethoxy)-2-(3methoxyphenyl)pyridine], the “Selectivity B/D” value is recorded as greater than 575.

Turning to `COc1ccc(Cn2ncnn2)nc1-c1cccc(OC(F)F)c1` [Compound 34, 6-((2H-Tetrazol-2-yl)methyl)-2-(3-(difluoromethoxy)phenyl)-3methoxypyridine], the “Selectivity B/D” value is greater than 472.

Turning to `COc1ccc(Nc2cn[nH]c2)nc1-c1cccc(C(F)(F)F)c1` [Compound 13, 5-Methoxy-N-(1H-pyrazol-4-yl)-6-(3-(trifluoromethyl)phenyl)pyridin-2-amine], the “Selectivity B/D” value is reported as greater than 2.

Consider `FC(F)Oc1cccc(-c2nc(Cc3ccncc3)ccc2OCc2ccccc2)c1` [Compound 58, 3-(Benzyloxy)-2-(3-(difluoromethoxy)phenyl)-6-(pyridin-4ylmethyl)pyridine], for which the “Selectivity B/D” value was greater than 13.

As to `COc1ccc(Cn2cnc(C(F)(F)F)n2)nc1-c1cccc(OC(F)F)c1` [Compound 31, 2-(3-(Difluoromethoxy)phenyl)-3-methoxy-6-((3-(trifluoromethyl)-1H-1,2,4-triazol-1-yl)methyl)pyridine], the “Selectivity B/D” value is given as greater than 13.

Turning to `FC(F)Oc1cccc(-c2nc(Cn3ccnc3)ccc2OCc2ccccc2)c1` [Compound 59, 6-((1H-Imidazol-1-yl)methyl)-3-(benzyloxy)-2-(3(difluoromethoxy)phenyl)pyridine], the “Selectivity B/D” value was greater than 57.

As to `COc1ccc(Cc2ccc(CCCO)cc2)nc1-c1cccc(OC(F)F)c1` [Compound 54, 3-(4-((6-(3-(Difluoromethoxy)phenyl)-5-methoxypyridin-2-yl)methyl)phenyl)propan-1-ol], the “Selectivity B/D” value is greater than 621.

Consider `COc1cccc(-c2nc(COc3cn[nH]c3)ccc2OC(F)F)c1` [Compound 40, 6-(((1H-Pyrazol-4-yl)oxy)methyl)-3-(difluoromethoxy)-2-(3methoxyphenyl)pyridine], for which the “Selectivity B/D” value is reported as greater than 27.

For the compound `COc1ccc(Cn2cccn2)nc1-c1cccc(F)c1` [Compound 24, 6-((1H-Pyrazol-1-yl)methyl)-2-(3-fluorophenyl)-3-methoxypyridine], the “Selectivity B/D” value is greater than 2.

Turning to `COc1cccc(-c2nc(Cn3cncn3)ccc2OC(F)F)c1` [Compound 45, 6-((1H-1,2,4-Triazol-1-yl)methyl)-3-(difluoromethoxy)-2-(3methoxyphenyl)pyridine], the “Selectivity B/D” value is reported as greater than 238.
